Measurements gathered from unrelated publications.
Each line is one published result; the experiments were not run side by side.
Target: Serine/threonine-protein kinase PknB (pknB, Mycobacterium tuberculosis, UniProt P9WI81)

With `Nc1ncc2c(n1)-c1c([nH]c3ccc(C#CC4CC4)cc13)CCCC2` the remaining binding was 90% (binding, competition with immobilised ligand; 1 µM).
`CN(CCCC(F)(F)F)c1nccc(-c2cnn3ncccc23)n1` gave a remaining binding of 89% (binding; 1 µM).
With `CC1=C(C#N)C(c2ccc3c(c2)c(NC(=O)c2ccccc2C)nn3C)C(C#N)=C(C)N1` the remaining binding was 97% (cell-free assay, competition with immobilised ligand; 1 µM).
`N[C@@H]1CCN(c2nccc(-c3cnn4ncccc34)n2)C1` has a remaining binding of 100% (binding; 1 µM).
The remaining binding of `Cc1nn(C)cc1-c1nc2c(N3CCN(Cc4ccc(Cl)cc4)CC3)c(Cl)cnc2[nH]1` is reported as 56% (binding, competition with immobilised ligand; 1 µM).
With `Cc1c(NC(=O)c2cc(C(N)=O)nc3cc(F)ccc23)c(C(F)(F)F)nn1Cc1ccc(C#N)cc1` the remaining binding was 78% (cell-free assay, competition with immobilised ligand; 1 µM).
The remaining binding of `CNC(=O)[C@@H]1CC[C@@H](n2c(-c3ccc4cnccc4c3)nc3ccc(C(=O)NCc4cccc(C(N)=O)c4)cc32)C1` is reported as 96% (binding, competition with immobilised ligand; 1 µM).
The remaining binding of `O=C(Nc1c[nH]nc1C(=O)NC1CCNCC1)c1cc(F)cc(F)c1` is reported as 100% (binding, competition with immobilised ligand; 1 µM).
`c1cncc(-c2cccc(Nc3nccc(NC4CCCCC4)n3)c2)c1` gave a remaining binding of 89% (binding, competition with immobilised ligand; 10 µM).
The remaining binding of `COc1cc(-c2cn(C3CCc4c(F)cccc4N(CC(F)(F)F)C3=O)nn2)ccc1-n1cnc(C)c1` (stereo not drawn) is reported as 82% (cell-free assay, competition with immobilised ligand; 1 µM).
`COc1ccnn2ncc(-c3ccnc(N(C)C)n3)c12` has a remaining binding of 100% (binding; 1 µM).
`CN(C)CC#Cc1ccc(OCCCc2sc(N3CCc4cccc(C(=O)Nc5nc6ccccc6s5)c4C3)nc2C(=O)O)c(F)c1` gave a remaining binding of 100% (cell-free assay, competition with immobilised ligand; 1 µM).
For `CN(c1nccc(-c2cnn3ncccc23)n1)C1CC1`, the remaining binding was 100% (binding; 1 µM).
`CNC(=O)Nc1ccc2c(c1)[C@@]1(CC2)OC(=O)N(CC(=O)N(Cc2ccc(F)cc2)[C@@H](C)C(F)(F)F)C1=O` gave a remaining binding of 84% (cell-free assay, competition with immobilised ligand; 1 µM).
For `FC(F)(F)Oc1cccc(-c2cnc3ccc(-c4ccncc4)nn23)c1`, the remaining binding was 31% (cell-free assay, competition with immobilised ligand; 5 µM).
